Active and inactive are the calls of the source. No cut-off for these calls is given here.
Assays:
Homo sapiens = organism: Homo sapiens; assay: Inhibition of purified 19S proteasome (unknown origin) assessed as reduction in cleavage of luminescent substrate Ub-AML at 100 uM
[1] = molecular target: Ubiquitin carboxyl-terminal hydrolase isozyme L3 (Homo sapiens) (UniProt P15374); assay: Inhibition of human recombinant UCHL3 assessed as reduction in cleavage of luminescent substrate Ub-AML at 100 uM
Outline: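 Purified recombinant DUBs assayed with Ub-AML as luminescent substrate, using the Glo reagent protocol and read on a microplate luminometer.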

HeLa [2] = assay: Inhibition of deubiquitinase in human HeLa cell extracts assessed as decrease in global DUB activity at 10 uM using luminescent substrate Ub-AML; type: cell-free
Outline: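 HeLa crude extracts used as the DUB source, prepared as for the ABP assays. Global DUB activity read by luminescence with Ub-AML substrate, using the Glo reagent protocol.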

HCT-116 = assay: Cytotoxicity in human HCT116 cells assessed as reduction in cell viability incubated for 72 hrs Cell-titer Glo reagent based assay; type: functional
Outline: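 Tumor lines grown at 37 °C, 5% CO2 with 10% FBS (DMEM for HeLa and SiHa; RPMI for HCT116) and exposed to compound for 72 h. Viability read by CellTiter Glo luminescence; IC50 derived from n=6.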

[3] = molecular target: Ubiquitin carboxyl-terminal hydrolase 14 (Homo sapiens) (UniProt P54578); assay: Inhibition of USP14 in human HeLa crude cell extracts assessed as induction of formation of high molecular weight complexes with USP14 at 10 uM incubated for 2 hrs by immunoblot analysis; type: cell-free
[4] = molecular target: T1, Ubiquitin carboxyl-terminal hydrolase isozyme L5 (Homo sapiens) (UniProt Q9Y5K5); assay: Inhibition of UCH-37 in human HeLa crude cell extracts assessed as induction of formation of high molecular weight complexes with […] at 10 uM incubated for 2 hrs by immunoblot analysis; type: cell-free
T1 sequence (whole entry): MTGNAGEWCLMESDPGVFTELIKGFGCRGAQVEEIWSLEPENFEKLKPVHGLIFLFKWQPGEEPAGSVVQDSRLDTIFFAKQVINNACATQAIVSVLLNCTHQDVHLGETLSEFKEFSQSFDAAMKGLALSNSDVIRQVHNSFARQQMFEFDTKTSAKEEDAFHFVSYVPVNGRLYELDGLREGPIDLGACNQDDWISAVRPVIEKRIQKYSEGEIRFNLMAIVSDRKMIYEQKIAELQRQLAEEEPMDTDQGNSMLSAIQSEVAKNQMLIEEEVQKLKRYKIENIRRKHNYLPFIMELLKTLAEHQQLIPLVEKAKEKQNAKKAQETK

[5] = molecular target: Ubiquitin carboxyl-terminal hydrolase 14 (Homo sapiens) (UniProt P54578); assay: Inhibition of USP14 in intact human HeLa cells assessed as induction of formation of high molecular weight complexes with USP14 at 10 uM in presence of dithiothreitol incubated for 2 hrs by immunoblot analysis; type: cell-based
Outline: (§1)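 Intact HeLa cells (DMEM, 10% FBS, about 80% confluent) treated 2 h with vehicle or 10 μM compound, with or without 10 mM DTT or 10 mM GSH. Cells washed in cold PBS and lysed in RIPA with protease and phosphatase inhibitors. High-MW species detected by SDS-PAGE immunoblot; shorter exposures served as loading control.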

[6] = molecular target: T1, Ubiquitin carboxyl-terminal hydrolase isozyme L5 (Homo sapiens); assay: Inhibition of UCH-37 in human HeLa crude cell extracts assessed as induction of formation of high molecular weight complexes with […] at 10 uM incubated for 2 hrs in presence of glutathione by immunoblot analysis; type: cell-free
[7] = molecular target: T1, Ubiquitin carboxyl-terminal hydrolase isozyme L5 (Homo sapiens); assay: Inhibition of UCH-37 in intact human HeLa cells assessed as induction of formation of high molecular weight complexes with USP14 at 10 uM incubated for 2 hrs in presence of glutathione by immunoblot analysis; type: cell-based; outline: as §1
HeLa [8] = assay: Inhibition of deubiquitinase in human HeLa cell extracts assessed as induction of accumulation of high molecular weight ubiquitylated proteins at 10 uM incubated for 2 hrs in presence of DTT by immunoblot analysis; type: cell-free
HeLa [9] = assay: Inhibition of deubiquitinase in human HeLa cell extracts assessed as increase in high molecular weight protein complexes at 10 uM incubated for 2 hrs in presence of DTT by SDS-PAGE and Coomassie Blue staining based method; type: cell-free
HeLa [10] = assay: Inhibition of deubiquitinase in human HeLa cell extracts assessed as increase in high molecular weight protein complexes at 10 uM incubated for 2 hrs in presence of GSH by SDS-PAGE and Coomassie Blue staining based method; type: cell-free
[11] = molecular target: T2, Ubiquitin carboxyl-terminal hydrolase 28 (Homo sapiens) (UniProt Q96RU2); assay: Inhibition of USP28 in human HeLa cell extracts assessed as inhibition of HA-Ub-C2Br probe labeling at 1 to 100 uM incubated for 30 mins by immunoblot analysis; type: cell-free
T2 sequence (whole entry): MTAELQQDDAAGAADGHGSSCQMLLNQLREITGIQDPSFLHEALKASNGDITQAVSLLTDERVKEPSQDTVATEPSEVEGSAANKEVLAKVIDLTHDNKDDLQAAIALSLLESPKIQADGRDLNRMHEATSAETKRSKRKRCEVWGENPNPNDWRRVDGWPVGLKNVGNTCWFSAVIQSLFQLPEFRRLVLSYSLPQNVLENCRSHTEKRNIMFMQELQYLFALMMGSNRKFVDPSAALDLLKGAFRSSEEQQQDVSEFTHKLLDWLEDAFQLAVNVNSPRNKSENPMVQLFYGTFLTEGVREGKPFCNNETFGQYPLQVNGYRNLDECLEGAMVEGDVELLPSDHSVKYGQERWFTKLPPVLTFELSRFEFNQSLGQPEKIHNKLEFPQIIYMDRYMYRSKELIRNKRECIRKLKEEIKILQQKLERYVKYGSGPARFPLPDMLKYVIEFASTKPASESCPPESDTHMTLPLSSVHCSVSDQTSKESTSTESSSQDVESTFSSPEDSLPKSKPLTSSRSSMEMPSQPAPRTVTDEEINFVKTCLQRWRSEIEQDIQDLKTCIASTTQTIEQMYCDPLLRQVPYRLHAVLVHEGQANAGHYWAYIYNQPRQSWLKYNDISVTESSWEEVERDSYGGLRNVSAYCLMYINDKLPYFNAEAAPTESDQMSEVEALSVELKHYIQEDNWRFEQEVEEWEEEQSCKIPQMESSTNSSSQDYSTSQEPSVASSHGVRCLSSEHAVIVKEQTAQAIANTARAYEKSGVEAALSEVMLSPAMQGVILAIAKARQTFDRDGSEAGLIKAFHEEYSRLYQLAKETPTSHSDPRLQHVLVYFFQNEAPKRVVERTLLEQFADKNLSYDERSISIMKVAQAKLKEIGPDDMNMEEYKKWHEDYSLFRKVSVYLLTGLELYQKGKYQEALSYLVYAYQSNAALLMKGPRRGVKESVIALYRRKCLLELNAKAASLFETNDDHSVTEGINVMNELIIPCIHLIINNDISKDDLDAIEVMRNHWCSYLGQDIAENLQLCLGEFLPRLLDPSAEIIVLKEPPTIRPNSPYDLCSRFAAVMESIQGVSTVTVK

Anamorsin (Homo sapiens) = Anamorsin (Homo sapiens) (UniProt Q6FI81); assay: Inhibition of CIAPIN1 in human KMS11 cells assessed as induction of high molecular weight complex formation at 1 to 10 uM incubated for 6 hrs by immunoblot analysis; type: cell-based
Chain of Anamorsin (Homo sapiens) (Q6FI81 whole entry): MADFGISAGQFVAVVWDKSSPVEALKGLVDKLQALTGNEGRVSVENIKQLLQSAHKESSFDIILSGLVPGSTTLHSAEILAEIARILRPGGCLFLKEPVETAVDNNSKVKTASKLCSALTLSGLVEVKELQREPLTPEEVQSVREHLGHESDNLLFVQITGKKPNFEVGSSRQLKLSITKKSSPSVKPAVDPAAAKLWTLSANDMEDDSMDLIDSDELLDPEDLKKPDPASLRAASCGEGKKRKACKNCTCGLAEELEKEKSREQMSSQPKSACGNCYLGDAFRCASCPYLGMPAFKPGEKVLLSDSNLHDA

Chain of Ubiquitin carboxyl-terminal hydrolase 14 (Homo sapiens) (P54578 whole entry): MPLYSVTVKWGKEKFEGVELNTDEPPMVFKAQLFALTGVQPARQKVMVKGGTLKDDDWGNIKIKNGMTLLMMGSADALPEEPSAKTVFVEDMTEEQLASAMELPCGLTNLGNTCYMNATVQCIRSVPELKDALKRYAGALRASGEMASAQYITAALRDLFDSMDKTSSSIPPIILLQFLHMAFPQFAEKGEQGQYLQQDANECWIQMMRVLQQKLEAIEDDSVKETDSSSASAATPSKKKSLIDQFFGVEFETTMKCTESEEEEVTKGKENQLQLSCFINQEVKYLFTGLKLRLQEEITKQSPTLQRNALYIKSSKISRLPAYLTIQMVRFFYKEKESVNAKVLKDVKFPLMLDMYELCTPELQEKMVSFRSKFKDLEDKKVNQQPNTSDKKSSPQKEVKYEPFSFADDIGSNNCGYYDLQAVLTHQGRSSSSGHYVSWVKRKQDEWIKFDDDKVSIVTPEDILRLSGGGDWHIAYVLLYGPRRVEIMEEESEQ
Chain of Ubiquitin carboxyl-terminal hydrolase isozyme L3 (Homo sapiens) (P15374 whole entry): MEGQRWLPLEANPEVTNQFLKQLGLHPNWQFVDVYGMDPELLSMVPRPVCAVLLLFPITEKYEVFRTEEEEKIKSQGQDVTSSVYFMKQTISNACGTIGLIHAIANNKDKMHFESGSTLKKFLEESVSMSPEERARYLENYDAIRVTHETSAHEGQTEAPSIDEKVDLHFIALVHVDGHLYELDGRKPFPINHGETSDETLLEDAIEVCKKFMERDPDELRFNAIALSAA

Structure (SMILES): C=CC(=O)N1C/C(=C\c2ccc([N+](=O)[O-])cc2)C(=O)/C(=C/c2ccc([N+](=O)[O-])cc2)C1
- inhibition (Homo sapiens): Active
- inhibition [1]: Active
- inhibition (HeLa [2]): Active
- Activity (HCT-116): Active
- inhibition [3]: Active
- inhibition [4]: Active
- inhibition [5]: inactive
- inhibition [6]: inactive
- inhibition [7]: inactive
- inhibition (HeLa [8]): inactive
- inhibition (HeLa [9]): inactive
- inhibition (HeLa [10]): inactive
- inhibition [11]: Active
- inhibition (Anamorsin (Homo sapiens)): Active

From ChEMBL document CHEMBL4354861, “Re-Evaluating the Mechanism of Action of α,β-Unsaturated Carbonyl DUB Inhibitors b-AP15 and VLX1570: A Paradigmatic Example of Unspecific Protein Cross-linking with Michael Acceptor Motif-Containing Drugs” (J Med Chem, 2020)
